Measured values from ChEMBL document CHEMBL2401709 (J Med Chem, 2013).
pIC50: −log10 of the molar value. Activity calls are given as the source filed them. The rule behind the calls is not given here.

Columns and labels:
[1] = tested on: G-361; experiment: Induction of apoptosis in human G361 cells assessed as induction of PARP-1 clevage at 640 nM after 16 hrs by immunoblotting analysis; type: functional, cell-based
Outline: (§1)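 Treated G361 cells harvested into Laemmli sample buffer. Proteins resolved by SDS-PAGE and blotted to nitrocellulose. Membranes blocked, probed overnight with specific primary antibodies, then peroxidase-conjugated secondaries. ECL detection by CCD camera. Actin served as loading control.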

[2] = biological target: Cyclin-dependent kinase 9 (Homo sapiens) (UniProt P50750); experiment: Inhibition of CDK9-mediated RNA polymerase 2 phosphorylation at ser2 in human G361 cells at 300 nM after 24 hrs by immunoblotting analysis; type: cell-based; conditions: G-361; outline: as §1
[3] = tested on: G-361; experiment: Induction of apoptosis in human G361 cells assessed as induction of PARP-1 clevage at 300 nM after 24 hrs by immunoblotting analysis; type: functional, cell-based; outline: as §1
[4] = biological target: T1, Cyclin-dependent kinase 1 (Homo sapiens, UniProt P06493); experiment: Inhibition of CDK1 in human G361 cells sensitized with nocodazole assessed as PP1alpha phosphorylation at Thr320 at 640 nM after 4 hrs by immunoblotting analysis; type: cell-based; conditions: G-361
Outline: (§2)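 G361 cells arrested in mitosis with nocodazole, then dosed with compound. Lysates in Laemmli buffer were immunoblotted on nitrocellulose with antibodies to phospho-PP1α (T320) and phospho-NPM (T199). Peroxidase secondaries with ECL detection.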

[5] = tested on: G-361; experiment: Induction of apoptosis in human G361 cells assessed as increase of caspase 3/7 activation using Ac-DEVD-AMC as substrate at 20 to 1280 nM after 24 hrs by fluorimetry assay; type: functional, cell-based
[6] = tested on: HeLa; experiment: Cytotoxicity against human HeLa cells assessed as growth inhibition after 72 hrs by calcein AM staining-based fluoroscence assay; type: functional, cell-based
[7] = tested on: G-361; experiment: Induction of apoptosis in human G361 cells assessed as reduction of retinoblastoma protein level at 640 nM after 16 hrs by immunoblotting analysis; type: functional, cell-based; outline: as §1
[8] = tested on: G-361; experiment: Induction of apoptosis in human G361 cells assessed as increase of activated caspase 3/7 level using Ac-DEVD-AMC as substrate at 20 to 1280 nM after 24 hrs by fluorimetry assay
[9] = tested on: G-361; experiment: Induction of apoptosis in human G361 cells assessed as induction of caspase-9 clevage at 300 nM after 24 hrs by immunoblotting analysis; type: functional, cell-based; outline: as §1
[10] = tested on: K562; experiment: Cytotoxicity against human K562 cells assessed as growth inhibition after 72 hrs by calcein AM staining-based fluoroscence assay; type: functional, cell-based; conditions: K562, 72 h
[11] = tested on: G-361; experiment: Induction of apoptosis in human G361 cells assessed as dephosphorylation of retinoblastoma protein at Ser612 at 640 nM up to 1 hr by immunoblotting analysis; type: functional, cell-based; outline: as §1
[12] = tested on: G-361; experiment: Cytotoxicity against human G361 cells assessed as growth inhibition after 72 hrs by calcein AM staining-based fluoroscence assay; type: functional, cell-based; conditions: G-361, 72 h
[13] = tested on: HCT-116; experiment: Cytotoxicity against human HCT116 cells assessed as growth inhibition after 72 hrs by calcein AM staining-based fluoroscence assay; type: functional, cell-based; conditions: HCT-116, 72 h
[14] = tested on: G-361; experiment: Induction of apoptosis in human G361 cells assessed as induction of caspase-7 clevage at 300 nM after 24 hrs by immunoblotting analysis; type: functional, cell-based; outline: as §1
[15] = tested on: G-361; experiment: Induction of apoptosis in human G361 cells assessed as caspase 3/7 activation at 640 nM after 16 hrs by Ac-DEVD-AMC-based fluorimetry assay; type: functional, cell-based
[16] = biological target: Cyclin-dependent kinase 2/cyclin E1 (Homo sapiens, UniProt P24941); experiment: Inhibition of human recombinant CDK2/Cyclin E expressed in baculovirus infected sf9 cells using histone H1 as substrate
[17] = biological target: CDK7/Cyclin H/MNAT1 (Homo sapiens, UniProt P50613); experiment: Inhibition of CDK7/Cyclin-H/MAT 1 (unknown origin) using (YSPTSPS)2KK peptide as substrate; type: protein-complex assay
Outline: (§3)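 CDK5/p35, CDK7/cyclin H/MAT1 and CDK9/cyclin T1 in 10 μL reactions with 0.05 μCi [γ-33P]ATP. CDK5 used 1 mg/mL histone H1 with 0.15 μM ATP. CDK7 and CDK9 used (YSPTSPS)2KK with 1.5 μM ATP. Stopped with H3PO4, spotted on P-81, washed. IC50 from dose-response curves.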

[18] = biological target: CDK9/cyclin T1 (Homo sapiens, UniProt P50750); experiment: Inhibition of CDK9/Cyclin T1 (unknown origin) using (YSPTSPS)2KK peptide as substrate; type: protein-complex assay; outline: as §3
[19] = biological target: Cyclin-dependent kinase 7 (Homo sapiens) (UniProt P50613); experiment: Inhibition of CDK7 in human G361 cells assessed as reduction of phosphorylation of CDK2 at T160 by immunoblotting analysis; type: cell-based; conditions: G-361; outline: as §1
[20] = tested on: G-361; experiment: Induction of apoptosis in human G361 cells assessed as reduction of RNA polymerase 2 level at 640 nM after 16 hrs by immunoblotting analysis; type: functional, cell-based; outline: as §1
[21] = tested on: G-361; experiment: Induction of apoptosis in human G361 cells assessed as increase in p53 after 24 hrs by immunoblotting analysis; type: functional, cell-based; outline: as §1
[22] = biological target: T1, Cyclin-dependent kinase 1; experiment: Inhibition of CDK1 in human G361 cells sensitized with nocodazole assessed as PP1alpha phosphorylation at Thr320 at 640 nM after 8 hrs by immunoblotting analysis; type: cell-based; conditions: G-361; outline: as §2
[23] = tested on: G-361; experiment: Induction of apoptosis in human G361 cells assessed as decrease in Mcl-1 at 300 nM after 24 hrs by immunoblotting analysis; type: functional, cell-based; outline: as §1
[24] = tested on: HOS; experiment: Cytotoxicity against human HOS cells assessed as growth inhibition after 72 hrs by calcein AM staining-based fluoroscence assay; type: functional, cell-based
[25] = tested on: G-361; experiment: Induction of apoptosis in human G361 cells assessed as induction of caspase-3 clevage at 300 nM after 24 hrs by immunoblotting analysis; type: functional, cell-based; outline: as §1
[26] = tested on: MCF7; experiment: Cytotoxicity against human MCF7 cells assessed as growth inhibition after 72 hrs by calcein AM staining-based fluoroscence assay; type: functional, cell-based; conditions: MCF7, 72 h
[27] = biological target: CDK2/CDK4 (Homo sapiens) (UniProt P11802+P24941); experiment: Inhibition of CDK2/4-mediated retinoblastoma protein phosphorylation at ser780 in human G361 cells at 300 nM after 24 hrs by immunoblotting analysis; type: cell-based; conditions: G-361; outline: as §1
[28] = biological target: Cyclin-dependent kinase 5/CDK5 activator 1 (Homo sapiens, UniProt Q00535); experiment: Inhibition of CDK5/p35 (unknown origin) using histone H1 as substrate; type: protein-complex assay; outline: as §3
[29] = tested on: G-361; experiment: Induction of apoptosis in human G361 cells assessed as caspase 3/7 activation using Ac-DEVD-AMC as substrate at 300 nM after 24 hrs by fluorimetry assay; type: functional, cell-based
[30] = tested on: G-361; experiment: Induction of apoptosis in human G361 cells assessed as decrease in Mcl-1 protein level at 300 nM after 24 hrs by immunoblotting analysis; type: functional, cell-based; outline: as §1
[31] = tested on: G-361; experiment: Induction of apoptosis in human G361 cells assessed as dephosphorylation of RNA polymerase 2 at Ser2 at 640 nM up to 1 hr by immunoblotting analysis; type: functional, cell-based; outline: as §1
[32] = tested on: G-361; experiment: Induction of apoptosis in human G361 cells assessed as dephosphorylation of retinoblastoma protein at Ser780 at 640 nM up to 1 hr by immunoblotting analysis; type: functional, cell-based; outline: as §1
[33] = biological target: Cyclin-dependent kinase 2 (Homo sapiens) (UniProt P24941); experiment: Inhibition of CDK2 in human G361 cells sensitized with nocodazole assessed as NPM phosphorylation at Thr199 at 640 nM after 4 hrs by immunoblotting analysis; type: cell-based; conditions: G-361; outline: as §2
[34] = biological target: Cyclin-dependent kinase 2/cyclin E1 (Homo sapiens) (UniProt P24864+P24941); experiment: Ratio of roscovitine IC50 to compound IC50 for human recombinant CDK2/Cyclin E; type: protein-complex assay
[35] = tested on: G-361; experiment: Induction of apoptosis in human G361 cells assessed as decrease in Mcl-1 at 640 nM up to 2 hrs by immunoblotting analysis; type: functional, cell-based; outline: as §1
[36] = tested on: G-361; experiment: Induction of apoptosis in human G361 cells assessed as decrease in Mcl-1 after 24 hrs by immunoblotting analysis; type: functional, cell-based; outline: as §1
[37] = tested on: G-361; experiment: Induction of apoptosis in human G361 cells assessed as induction of PARP-1 clevage at 80 nM after 24 hrs by immunoblotting analysis; type: functional, cell-based; outline: as §1
[38] = biological target: Cyclin-dependent kinase 7 (Homo sapiens) (UniProt P50613); experiment: Inhibition of CDK7 in human G361 cells assessed as reduction of phosphorylation of CDK1 at T161 by immunoblotting analysis; type: cell-based; conditions: G-361; outline: as §1
[39] = tested on: G-361; experiment: Induction of apoptosis in human G361 cells assessed as caspase 9 activation using Ac-DEHD-AMC as substrate at 300 nM after 24 hrs by fluorimetry assay; type: functional, cell-based; conditions: in the assay text read “Ac-LEHD-AMC” for “Ac-DEHD-AMC”
Outline: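 G361 lysates were made in CHAPS extraction buffer, pH 7.4, clarified at 10000g, and protein-equalized. They were incubated 24 h with 100 μM Ac-LEHD-AMC in 100 mM HEPES pH 7.5, 0.5 mM EDTA, 20% glycerol, 5 mM DTT. AMC fluorescence read at 355/460 nm (ex/em).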

[40] = tested on: G-361; experiment: Induction of apoptosis in human G361 cells assessed as dephosphorylation of RNA polymerase 2 at Ser5 at 640 nM up to 1 hr by immunoblotting analysis; type: functional, cell-based; outline: as §1

T1 sequence (P06493 whole entry, looked up): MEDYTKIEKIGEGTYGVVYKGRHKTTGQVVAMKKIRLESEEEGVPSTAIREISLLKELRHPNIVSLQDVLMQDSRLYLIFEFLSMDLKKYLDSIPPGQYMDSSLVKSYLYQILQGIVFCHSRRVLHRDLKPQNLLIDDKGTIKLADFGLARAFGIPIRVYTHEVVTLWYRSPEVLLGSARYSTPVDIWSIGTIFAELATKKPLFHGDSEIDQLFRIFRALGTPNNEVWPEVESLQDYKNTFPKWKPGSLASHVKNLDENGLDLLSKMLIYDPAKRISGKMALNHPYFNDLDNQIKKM
Cyclin-dependent kinase 7 (Homo sapiens), sequence (P50613 whole entry): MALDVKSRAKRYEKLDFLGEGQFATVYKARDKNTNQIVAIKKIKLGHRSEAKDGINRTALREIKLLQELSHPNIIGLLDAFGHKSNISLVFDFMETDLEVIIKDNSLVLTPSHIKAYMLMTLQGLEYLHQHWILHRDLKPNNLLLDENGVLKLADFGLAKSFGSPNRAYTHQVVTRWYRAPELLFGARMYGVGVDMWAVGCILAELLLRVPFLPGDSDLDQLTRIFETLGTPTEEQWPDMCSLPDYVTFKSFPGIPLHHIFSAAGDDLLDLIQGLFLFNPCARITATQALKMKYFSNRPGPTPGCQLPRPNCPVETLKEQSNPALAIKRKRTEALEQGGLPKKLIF
Cyclin-dependent kinase 9 (Homo sapiens), sequence (P50750 whole entry): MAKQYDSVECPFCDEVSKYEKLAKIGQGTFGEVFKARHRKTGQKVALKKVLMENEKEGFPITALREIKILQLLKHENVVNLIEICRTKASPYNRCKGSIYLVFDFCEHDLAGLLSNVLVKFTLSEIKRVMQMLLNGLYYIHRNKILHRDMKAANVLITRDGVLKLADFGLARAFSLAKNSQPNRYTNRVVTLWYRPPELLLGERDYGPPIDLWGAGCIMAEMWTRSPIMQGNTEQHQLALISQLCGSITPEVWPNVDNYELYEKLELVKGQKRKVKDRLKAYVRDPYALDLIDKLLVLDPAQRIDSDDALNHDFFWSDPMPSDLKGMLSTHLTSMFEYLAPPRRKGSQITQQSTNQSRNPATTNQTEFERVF
CDK7/Cyclin H/MNAT1, sequence (P51946 whole entry): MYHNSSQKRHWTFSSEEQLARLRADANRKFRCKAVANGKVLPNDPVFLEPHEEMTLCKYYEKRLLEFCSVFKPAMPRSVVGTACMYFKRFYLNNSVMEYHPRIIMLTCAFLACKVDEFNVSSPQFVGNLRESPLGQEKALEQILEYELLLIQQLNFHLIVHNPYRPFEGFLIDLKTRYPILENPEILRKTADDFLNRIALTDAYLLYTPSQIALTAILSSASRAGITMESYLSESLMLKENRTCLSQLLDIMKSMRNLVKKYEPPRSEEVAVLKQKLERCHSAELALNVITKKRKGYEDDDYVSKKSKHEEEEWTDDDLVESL
CDK7/Cyclin H/MNAT1, sequence (P50613 whole entry): as the sequence (P50613 whole entry) above
CDK7/Cyclin H/MNAT1, sequence (P51948 whole entry, further chain): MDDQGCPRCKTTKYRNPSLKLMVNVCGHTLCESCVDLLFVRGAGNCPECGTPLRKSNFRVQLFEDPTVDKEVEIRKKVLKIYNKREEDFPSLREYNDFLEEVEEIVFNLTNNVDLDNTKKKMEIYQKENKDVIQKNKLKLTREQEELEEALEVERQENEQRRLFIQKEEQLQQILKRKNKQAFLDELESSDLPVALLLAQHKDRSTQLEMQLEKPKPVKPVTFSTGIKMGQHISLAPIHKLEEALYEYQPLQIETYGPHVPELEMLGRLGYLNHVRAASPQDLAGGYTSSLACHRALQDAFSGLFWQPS
Cyclin-dependent kinase 5/CDK5 activator 1, sequence (Q00535 whole entry): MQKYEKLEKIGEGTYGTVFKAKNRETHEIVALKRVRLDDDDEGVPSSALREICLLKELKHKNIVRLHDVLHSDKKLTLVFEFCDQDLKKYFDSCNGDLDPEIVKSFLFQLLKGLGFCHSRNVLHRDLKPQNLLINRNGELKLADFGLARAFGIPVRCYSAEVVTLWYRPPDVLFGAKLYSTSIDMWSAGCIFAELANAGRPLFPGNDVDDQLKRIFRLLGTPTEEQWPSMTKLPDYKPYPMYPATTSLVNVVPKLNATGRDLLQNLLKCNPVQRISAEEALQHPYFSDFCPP
Cyclin-dependent kinase 5/CDK5 activator 1, sequence (Q15078 whole entry, further chain): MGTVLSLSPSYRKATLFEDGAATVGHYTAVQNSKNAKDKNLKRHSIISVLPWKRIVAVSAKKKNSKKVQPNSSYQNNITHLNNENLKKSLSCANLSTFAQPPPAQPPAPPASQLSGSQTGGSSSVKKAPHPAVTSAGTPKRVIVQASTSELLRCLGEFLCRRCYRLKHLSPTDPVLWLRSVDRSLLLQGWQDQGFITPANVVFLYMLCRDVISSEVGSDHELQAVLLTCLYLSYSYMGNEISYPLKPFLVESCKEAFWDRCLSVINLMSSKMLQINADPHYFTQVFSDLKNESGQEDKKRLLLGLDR
CDK9/cyclin T1, sequence (O60563 whole entry): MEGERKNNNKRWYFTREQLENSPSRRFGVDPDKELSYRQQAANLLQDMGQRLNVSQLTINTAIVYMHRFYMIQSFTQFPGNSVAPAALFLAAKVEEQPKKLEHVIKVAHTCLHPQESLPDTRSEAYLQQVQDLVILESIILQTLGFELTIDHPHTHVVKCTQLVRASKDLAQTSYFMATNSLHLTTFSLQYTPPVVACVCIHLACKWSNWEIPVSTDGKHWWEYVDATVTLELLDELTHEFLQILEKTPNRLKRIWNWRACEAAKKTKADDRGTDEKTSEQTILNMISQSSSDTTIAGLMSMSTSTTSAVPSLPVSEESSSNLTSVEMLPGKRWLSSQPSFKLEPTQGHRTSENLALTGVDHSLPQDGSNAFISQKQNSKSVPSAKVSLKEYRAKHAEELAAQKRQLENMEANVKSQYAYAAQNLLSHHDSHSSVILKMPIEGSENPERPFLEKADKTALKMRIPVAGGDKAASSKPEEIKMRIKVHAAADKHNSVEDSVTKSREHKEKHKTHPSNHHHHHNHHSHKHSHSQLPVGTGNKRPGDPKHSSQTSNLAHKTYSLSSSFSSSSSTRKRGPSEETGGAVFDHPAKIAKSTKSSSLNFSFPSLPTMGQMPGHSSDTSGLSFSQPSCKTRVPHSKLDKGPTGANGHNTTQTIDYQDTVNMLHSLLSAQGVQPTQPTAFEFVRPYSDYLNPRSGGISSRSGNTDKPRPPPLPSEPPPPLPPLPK
CDK9/cyclin T1, sequence (P50750 whole entry): as the sequence (P50750 whole entry) above

NC1CCC(Nc2nc(NCc3ccc(-c4ccccc4O)nc3)c3ncn(C4CCCC4)c3n2)CC1 (stereo not given)
Activity [1]: Active
Inhibition of RNA polymerase II Ser2 phosphorylation (qualitative) [2]: Active
Activity [3]: Active
inhibition [4]: Active
Activity [5]: Active
pIC50 [6]: 7.80
Activity [7]: Active
Activity [8]: Active
Activity [9]: Active
pIC50 [10]: 7.80
Activity [11]: Active
pIC50 [12]: 7.62
pIC50 [13]: 7.46
Activity [14]: Active
Activity [15]: Active
pIC50 [16]: 8.15
pIC50 [17]: 6.51
pIC50 [18]: 7.96
inhibition [19]: Active
Activity [20]: Active
Activity [21]: Dose-dependent effect
inhibition [22]: Active
Activity [23]: Active
pIC50 [24]: 7.85
Activity [25]: Active
pIC50 [26]: 7.74
inhibition [27]: Active
pIC50 [28]: 7.73
Activity [29]: Active
Activity [30]: Active
Activity [31]: Active
Activity [32]: Active
inhibition [33]: Active
Ratio IC50 [34]: 20
Activity [35]: Active
Activity [36]: Dose-dependent effect
Activity [37]: Active
inhibition [38]: Active
Activity [39]: Active
Activity [40]: Active
